Experimental data pooled from the literature.
Lines come from different studies, so protocols differ.
Target: Dual serine/threonine and tyrosine protein kinase (DSTYK, Homo sapiens, UniProt Q6XUX3)
Sequence (Q6XUX3 1-929, as in one of the studies): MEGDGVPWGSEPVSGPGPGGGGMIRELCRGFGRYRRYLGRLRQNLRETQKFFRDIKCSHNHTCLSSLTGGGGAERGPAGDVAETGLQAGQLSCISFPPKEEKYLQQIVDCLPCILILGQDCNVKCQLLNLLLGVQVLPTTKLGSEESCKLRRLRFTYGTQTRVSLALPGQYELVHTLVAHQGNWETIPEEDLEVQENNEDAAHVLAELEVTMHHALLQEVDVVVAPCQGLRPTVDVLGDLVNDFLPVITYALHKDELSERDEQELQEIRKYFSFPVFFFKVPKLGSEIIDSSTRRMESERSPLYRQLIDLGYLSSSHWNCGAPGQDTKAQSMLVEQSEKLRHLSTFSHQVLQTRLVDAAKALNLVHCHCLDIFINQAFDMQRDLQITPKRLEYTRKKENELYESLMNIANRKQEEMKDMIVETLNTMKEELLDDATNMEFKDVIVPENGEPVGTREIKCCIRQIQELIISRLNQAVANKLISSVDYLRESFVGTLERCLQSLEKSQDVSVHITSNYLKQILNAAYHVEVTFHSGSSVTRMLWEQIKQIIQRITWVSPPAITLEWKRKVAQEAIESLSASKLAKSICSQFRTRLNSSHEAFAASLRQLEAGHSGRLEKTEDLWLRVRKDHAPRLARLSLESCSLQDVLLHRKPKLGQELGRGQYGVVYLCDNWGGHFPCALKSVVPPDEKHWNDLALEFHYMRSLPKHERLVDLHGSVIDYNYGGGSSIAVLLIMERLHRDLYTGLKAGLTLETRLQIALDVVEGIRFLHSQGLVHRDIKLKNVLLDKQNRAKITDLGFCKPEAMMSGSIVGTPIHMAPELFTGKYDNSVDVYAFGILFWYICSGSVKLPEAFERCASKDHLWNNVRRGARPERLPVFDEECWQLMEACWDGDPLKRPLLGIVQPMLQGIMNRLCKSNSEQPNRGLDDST

| Structure (SMILES) | assay | setting | remaining binding |
| --- | --- | --- | --- |
| N[C@@H]1CCN(c2nccc(-c3cnn4ncccc34)n2)C1 | binding | 1 µM | 100% |
| CO[C@@H](C)c1c(Nc2ccc([C@@H](N(C)C(=O)C3CCS(=O)(=O)CC3)C(F)(F)F)cc2)cnc2cc(Cl)nn12 | cell-free assay, competition with immobilised ligand | 1 µM | 100% |
| O=C(NCC1CCOCC1)c1n[nH]cc1NC(=O)c1c(F)cccc1F | binding, competition with immobilised ligand | 1 µM | 86% |
| COc1ncc2cc3ccccc3nc2c1C#N | cell-free assay, competition with immobilised ligand | 5 µM | 100% |
| CN(C)c1nccc(-c2cnc3ncccn23)n1 | binding | 1 µM | 78% |
| FC(F)(F)Oc1cccc(-c2cnc3ccc(-c4ccncc4)nn23)c1 | binding, competition with immobilised ligand | 5 µM | 49% |
| C[C@@H]1CN(c2cc(-c3n[nH]c4ccc(OC5(C)CC5)cc34)ncn2)C[C@H](C)O1 | cell-free assay, competition with immobilised ligand | 0.1 µM | 77% |
| c1cncc(-c2cccc(Nc3nccc(NC4CCCCC4)n3)c2)c1 | binding, competition with immobilised ligand | 10 µM | 75% |
| O=C(N1CCS(=O)(=O)CC1)N1C[C@H](c2ccc(OC(F)(F)F)cc2)C[C@H](c2nc(C3CC3)no2)C1 | cell-free assay, competition with immobilised ligand | 1 µM | 100% |
| CN(C)c1ncc(F)c(-c2cnn3ncccc23)n1 | binding | 1 µM | 69% |
| CN(C)c1ncnc(-c2ccc3nc(Nc4cc(CN5CCN(C(=O)CC(F)(F)F)CC5)ccn4)[nH]c3c2)c1Cl | cell-free assay, competition with immobilised ligand | 1 µM | 95% |
| COc1ccnn2ncc(-c3ccnc(N(C)C)n3)c12 | binding | 1 µM | 100% |
| C[C@@H](c1ccc(-n2cnc3c(N)ncnc32)cc1)N1CCc2nn(C)c(Cc3ccccc3)c2C1=O | binding, competition with immobilised ligand | 0.1 µM | 58% |
| Cc1cnc(Nc2ccc(C(=O)N3CCC(N4CCCC4)CC3)cc2)nc1-c1cc2ccccc2s1 | binding, competition with immobilised ligand | 1 µM | 22% |
| COc1cnc(Nc2cccc(S(N)(=O)=O)c2)nc1N1CCN(c2ccccc2)CC1 | binding, competition with immobilised ligand | 1 µM | 100% |
| C[C@H]1CCN(c2nccc(-c3cnn4ncccc34)n2)C1 | binding | 1 µM | 94% |
| O=C(NCCCN1CCOCC1)c1ccc(Nc2nccc(-c3cc4ccccc4s3)n2)cc1 | binding, competition with immobilised ligand | 1 µM | 76% |
| CCOC(=O)c1cc2cc(-c3cc(C(=O)NCc4ccc(C(=O)O)cc4)nn3C)ccc2[nH]1 | cell-free assay, competition with immobilised ligand | 0.1 µM | 69% |
| F[C@@H]1CCN(c2nccc(-c3cnn4ncccc34)n2)C1 | binding | 1 µM | 100% |
| O=C1CCc2cc(Nc3cc(OC4CCOCC4)c([N+](=O)[O-])cc3Cl)ccc2N1 | cell-free assay, competition with immobilised ligand | 1 µM | 90% |
| CN(CCCC(F)(F)F)c1nccc(-c2cnn3ncccc23)n1 | binding | 1 µM | 88% |
| O=C(c1ccc(Nc2ncc(Cl)c(-c3ccc(Cl)s3)n2)cc1)N1CCC(N2CCCC2)CC1 | binding, competition with immobilised ligand | 1 µM | 14% |
